Most compounds without a hit are left out; they make up all but 2.5% or so of the library.
EP2 mod – EP2 receptor modulators, cAMP readout, primary screen, cell-based, HTRF cAMP, PGE2 stimulation. induction, % at 25 µM. Prostaglandin E2 receptor EP2 subtype (Homo sapiens), P43116. 0.83% of 260,000 active. EP2-expressing cells, cAMP HTRF FRET, PGE2 co-stimulation;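 active = compounds whose cAMP rise, as percent of the full-agonist control response, exceeds 60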;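 note: rat C6 glioma line stably carrying human EP2 under a CMV promoter; the protocol text gives 20 µM as final concentration; 100% = response of wells given 1 µM PGE2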
Target sequence (P43116 whole entry, looked up): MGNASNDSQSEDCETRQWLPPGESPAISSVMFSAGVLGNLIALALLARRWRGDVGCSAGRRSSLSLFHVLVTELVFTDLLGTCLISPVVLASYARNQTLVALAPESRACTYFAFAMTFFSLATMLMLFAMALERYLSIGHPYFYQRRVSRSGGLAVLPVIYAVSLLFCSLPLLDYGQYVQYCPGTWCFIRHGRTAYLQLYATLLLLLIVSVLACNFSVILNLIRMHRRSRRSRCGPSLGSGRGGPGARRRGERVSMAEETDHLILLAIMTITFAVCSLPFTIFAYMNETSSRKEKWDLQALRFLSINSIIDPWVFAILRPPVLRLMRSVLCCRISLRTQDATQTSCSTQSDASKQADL
PHOSPHO1 block – PubChem AID 1565 | Phosphoethanolamine/phosphocholine phosphatase (Homo sapiens), Q8TCT1 | recombinant PHOSPHO1, absorbance phosphatase assay | inhibition, % at 13.3 µM | 1.1% of 290,000 active; in the data active = inhibition above about 60%
Target sequence (Q8TCT1 whole entry, looked up): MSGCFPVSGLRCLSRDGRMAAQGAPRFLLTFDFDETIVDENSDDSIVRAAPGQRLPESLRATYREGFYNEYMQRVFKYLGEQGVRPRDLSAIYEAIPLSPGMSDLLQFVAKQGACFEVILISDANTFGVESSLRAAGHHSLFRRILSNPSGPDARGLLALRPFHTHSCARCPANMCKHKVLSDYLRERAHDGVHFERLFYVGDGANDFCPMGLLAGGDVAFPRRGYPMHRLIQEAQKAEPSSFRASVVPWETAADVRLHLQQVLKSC
HKDC1 inhibitor – HKDC1 hexokinase inhibitors, primary screen, biochemical, fluorescence, uHTS | Q2TB90 | recombinant HKDC1, G6PDH/diaphorase resazurin coupled fluorescence | inhibition, % at 20 µM | 0.16% of 340,000 active | AID 493160, 2011;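 active = inhibition above about 35% when tested at 20 µM, limit read from the data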;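 note: plate controls were DMSO wells with enzyme for no effect and DMSO wells lacking enzyme for full effect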
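Test system: HK5 enzyme. Quantity: 5 µg/mL HK5 final. Reagent: glucose and ATP substrates. Schedule: 90 min reaction incubation at room temperature, dark. Technique: resazurin-to-resorufin fluorescence via G6PDH and diaphorase coupling, 525/613 nm. Control set: DMSO wells with and without enzyme mix.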
PfG6PD inh – PfG6PD enzyme inhibitors, primary screen, biochemical, fluorescence intensity, uHTS; glucose-6-phosphate dehydrogenase-6-phosphogluconolactonase (Plasmodium falciparum 3D7); PfGluPho enzyme, NADPH resazurin-diaphorase fluorescence; inhibition, % at 20 µM; 0.78% of 350,000 active;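 active = inhibition reaching at least a set limit at 20 µM in the primary screen, cut at about 59% in these data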;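 note: 0% = DMSO wells with substrate and 100% = DMSO wells lacking glucose-6-phosphate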
Tb hexokinase – Trypanosoma brucei hexokinase 1 inhibitors, primary screen, biochemical, G6PDH-coupled NADH absorbance, MLSCN library; hexokinase 1 [Trypanosoma brucei]; AID 1430, 2008; 0.11% of 220,000 active; recombinant TbHK1, G6PDH-coupled NADH A340; inhibition, % at 10 µM;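 active = inhibition of 50% or more in the single-dose primary screen; inactive = inhibition below 50%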
PGE2 EP2 inh – human EP2 receptor antagonists, primary screen, TR-FRET cAMP, C6 glioma cells. C6 glioma cells expressing human EP2; cells stimulated with saturating PGE2. inhibition, % at 25 µM. 0.52% of 260,000 active. Prostaglandin E2 receptor EP2 subtype (Homo sapiens), P43116. AID 1422, 2008;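 active = percent inhibition above 40 after rounding to a whole number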;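 note: rat C6 glioma host cells with rolipram phosphodiesterase inhibitor present; the protocol text gives 20 µM as final concentration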
G6PDH counter – Leuconostoc G6PDH inhibition, confirmation, counter-screen for TbHK1 inhibitor project, biochemical, DPI cherry-picked compounds, single concentration; shares compounds with Tb hexokinase; purified G6PDH, NADH absorbance, 1 h; inhibition, % at 10 µM; 7% of 210 active;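 active = at least 50% inhibition in the glucose-6-phosphate dehydrogenase coupled counterscreen; inconclusive = no clear call, values can overlap the other calls; inactive = inhibition below 50%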
TbHK1 rescreen – TbHK1 inhibitor retest, confirmation, biochemical, DPI cherry-picked primary actives; shares compounds with Tb hexokinase; recombinant TbHK1, G6PDH-coupled NADH A340 absorbance; inhibition, % at 10 µM; 10% of 210 active; AID 2560, 2010;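 active = inhibition of at least 50% in both of the two screening runs; inconclusive = at least 50% in one run, below 50% in the other; inactive = inhibition below 50% in both runs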;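 note: 0% and 100% set by the maximum and minimum signal control wells on each plate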
HKDC1 act conf – HKDC1 hexokinase activators, confirmation, biochemical, single concentration | shares compounds with HKDC1 inhibitor | 14% of 740 active | AID 504708, 2011 | recombinant HKDC1, G6PDH/diaphorase resazurin fluorescence; stronger effect = lower value | inhibition, % at 20 µM;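 active = inhibition at or below a set negative limit, negative inhibition meaning the enzyme was activated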
PfGluPho conf – PfG6PD inhibitors, hit retest, confirmation, biochemical, fluorescence intensity, single concentration | shares compounds with PfG6PD inh | 34% of 2,400 active | inhibition, % at 20 µM | AID 504753, 2011 | recombinant PfGluPho, NADPH-diaphorase-resazurin fluorescence;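 active = inhibition of at least 50% at 20 µM in any single replicate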;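 note: 0% = DMSO with substrate and 100% = DMSO lacking glucose-6-phosphate substrate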
Diaph ctr 10uM – diaphorase inhibitors and chemical oxidizers, confirmation, counter-screen for P. falciparum G6PD inhibitor project, biochemical, fluorescence intensity, 10 µM NADPH | 39% of 820 active | diaphorase-coupled resazurin reduction, NADPH 10 uM | inhibition, % at 20 µM | shares compounds with PfG6PD inh;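 active = average inhibition reaching 50% or more with the compound at 20 µM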;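 note: resorufin red fluorescence formed as diaphorase reduces resazurin using NADPH; 0% = DMSO with enzyme and 100% = DMSO without enzyme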
Diaph ctr 30uM – diaphorase inhibitors and chemical oxidizers, confirmation, counter-screen for P. falciparum G6PD inhibitor project, biochemical, fluorescence intensity, 30 µM NADPH | shares compounds with PfG6PD inh | Diaphorase/resazurin coupled assay, resorufin fluorescence | inhibition, % at 20 µM | 29% of 820 active | AID 504863, 2011;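 active = inhibition averaging 50% or more, tested at 20 µM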;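 note: 0% = DMSO with enzyme and 100% = DMSO wells lacking diaphorase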
* = called active by the depositor; ? = inconclusive; . = no result shown; + = active, no number.

SMILES | EP2 mod | PHOSPHO1 block | HKDC1 inhibitor | PfG6PD inh | Tb hexokinase | PGE2 EP2 inh | G6PDH counter | TbHK1 rescreen | others
CCCCC(=O)NC(=S)NNS(=O)(=O)c1ccccc1 | 13.4 | -8.8 | -33.0 | 41.9 | 56.0* | 6.6 | -17.5 | 2.0
Cc1ccc2c(c1)C(O)CC1(CCN(CC(O)c3ccccc3)CC1)O2 (stereo not given) | -47.3 | . | . | . | . | 6.3 | . | .
O=C(NC(=S)NNS(=O)(=O)c1ccccc1)c1ccc([N+](=O)[O-])cc1 | 3.8 | -17.3 | -28.3 | -3.1 | 75.7* | 6.0 | -33.3 | 1.2
COc1ccc(OC)c(NC(=O)c2cc3sccc3n2Cc2ccccc2)c1 | -47.6 | . | . | . | . | 25.8 | . | .
OC(COCc1ccccc1)CN1CCCC1 (stereo not given) | 1.7 | -10.0 | -3.8 | -7.8 | 60.3* | 6.6 | -3.8 | -7.1
COCCn1c(SCC(=O)Nc2c(C)cccc2C)nc2sc(C)c(C)c2c1=O | -11.5 | . | . | . | . | 5.2 | . | .
Cc1nc(S(=O)(=O)N2CCOCC2)c(C#N)c(C)c1Cl | 12.6 | 36.3 | 0.3 | 7.0 | 55.4* | 7.4 | -8.5 | -4.6
Cc1onc(-c2ccccc2Cl)c1C(=O)N/N=C(\N)COc1ccc(Cl)cc1 | 0.1 | 10.7 | -38.6 | -37.2 | 8.6 | . | . | . | HKDC1 act conf=-31.8
COc1ccc2[nH]c(=O)c(C(c3nnnn3C3CCCCC3)N3CCCC(C)C3)cc2c1 (stereo not given) | -19.4 | . | . | . | . | 8.4 | . | .
O=C(O)C(Cc1ccccc1)N1C(=O)/C(=C/C=C/c2ccco2)SC1=S (stereo not given) | 13.1 | 16.6 | 37.0* | 9.0 | 51.0* | 7.5 | -71.3 | 39.8 | HKDC1 act conf=-1.7
CC1CN(c2nc3c(c(=O)[nH]2)CCN(Cc2ccc(N4CCCC4)c(F)c2)C3)CC(C)O1 (stereo not given) | 19.9 | . | . | . | . | . | . | .
Cc1cc(C)nc(Nc2n[nH]c(-c3ccc(C(C)(C)C)cc3)n2)n1 | -18.2 | 12.0 | -51.1 | -30.5 | -5.6 | 1.5 | . | . | HKDC1 act conf=-20.6
CN(C)c1ccc2nc3ccc(=[N+](C)C)cc-3sc2c1 | -222.8 | -14.1 | 35.6* | 112.1* | 75.1* | + | 127.8* | 76.8* | HKDC1 act conf=25.0;PfGluPho conf=84.0*;Diaph ctr 10uM=79.5*;Diaph ctr 30uM=78.3*
Cc1cc(C)c2c(=O)n(CC(=O)Nc3ccc(Br)c(C)c3)sc2n1 | -42.3 | -138.5 | 6.0 | 111.6* | 50.8* | 20.1 | -5.7 | 42.4 | PfGluPho conf=79.9*;Diaph ctr 10uM=-7.1;Diaph ctr 30uM=-13.9
COCCCNC(=O)C(=O)NCc1ccc2c(c1)OCO2 | 1.9 | . | . | . | . | 12.8 | . | .
O=C(Cn1sc2ccccc2c1=O)NC12CC3CC(CC(C3)C1)C2 | -50.0 | 83.5* | 0.1 | 124.7* | 66.1* | 132.3* | -14.0 | 85.2* | PfGluPho conf=106.2*;Diaph ctr 10uM=-20.1;Diaph ctr 30uM=-21.8
CCOC(=O)Cc1csc(-n2sc3ccccc3c2=O)n1 | 9.3 | 95.7* | 6.2 | 124.0* | 66.3* | 17.9 | -22.2 | 69.1* | PfGluPho conf=81.1*;Diaph ctr 10uM=-14.4;Diaph ctr 30uM=4.3

Source: PubChem (several laboratories)
